Activity calls are given as the source filed them. The rule behind the calls is not given here.

One data set has as its system BCRP. Nature of the data set: Therapeutic index, ratio of GI50 for MDCK cells to IC50 for human BCRP expressed in MDCK2 cells. The settings on record: dog.
The target of data set [1] is T1, Broad substrate specificity ATP-binding cassette transporter ABCG2 (Homo sapiens, UniProt Q9UNQ0).
T1 sequence (Q9UNQ0 whole entry): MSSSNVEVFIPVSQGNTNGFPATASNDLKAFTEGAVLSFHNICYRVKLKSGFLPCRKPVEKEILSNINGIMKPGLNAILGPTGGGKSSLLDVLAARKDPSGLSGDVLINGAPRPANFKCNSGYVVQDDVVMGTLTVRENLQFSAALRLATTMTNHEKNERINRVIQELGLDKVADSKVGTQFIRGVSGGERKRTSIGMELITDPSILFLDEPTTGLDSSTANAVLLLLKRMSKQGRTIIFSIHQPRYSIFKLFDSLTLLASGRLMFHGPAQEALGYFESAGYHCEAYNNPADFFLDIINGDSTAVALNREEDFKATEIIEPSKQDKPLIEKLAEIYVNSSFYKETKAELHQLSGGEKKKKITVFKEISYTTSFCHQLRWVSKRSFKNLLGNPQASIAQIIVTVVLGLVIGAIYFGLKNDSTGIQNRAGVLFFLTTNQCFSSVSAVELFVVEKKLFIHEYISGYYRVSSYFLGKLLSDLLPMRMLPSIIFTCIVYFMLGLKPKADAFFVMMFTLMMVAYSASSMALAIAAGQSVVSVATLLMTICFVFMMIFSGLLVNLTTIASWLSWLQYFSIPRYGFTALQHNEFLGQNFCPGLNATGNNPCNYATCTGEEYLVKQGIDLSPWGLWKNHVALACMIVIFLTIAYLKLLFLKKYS
Kind of data set: Inhibition of human BCRP expressed in MDCK2 cells assessed as pheophorbide A accumulation treated 30 mins before pheophorbide A addition measured up to 120 mins by flow cytometry. In kind it is cell-based, MDCK-II.

The target in the next data set is MDR1 (Homo sapiens, UniProt P08183). Kind of data set: (§1) Inhibition of MDR1 in human doxorubicin-resistant A2780adr cells assessed as Calcein AM accumulation at 10 uM treated 30 mins before Calcein AM addition measured up to 90 mins by fluorescence assay relative to control. The settings on record: doxorubicin-resistant A2780adr cells, probe Calcein AM. In kind it is cell-based, A2780 ADR.
Chain of MDR1 (P08183 whole entry): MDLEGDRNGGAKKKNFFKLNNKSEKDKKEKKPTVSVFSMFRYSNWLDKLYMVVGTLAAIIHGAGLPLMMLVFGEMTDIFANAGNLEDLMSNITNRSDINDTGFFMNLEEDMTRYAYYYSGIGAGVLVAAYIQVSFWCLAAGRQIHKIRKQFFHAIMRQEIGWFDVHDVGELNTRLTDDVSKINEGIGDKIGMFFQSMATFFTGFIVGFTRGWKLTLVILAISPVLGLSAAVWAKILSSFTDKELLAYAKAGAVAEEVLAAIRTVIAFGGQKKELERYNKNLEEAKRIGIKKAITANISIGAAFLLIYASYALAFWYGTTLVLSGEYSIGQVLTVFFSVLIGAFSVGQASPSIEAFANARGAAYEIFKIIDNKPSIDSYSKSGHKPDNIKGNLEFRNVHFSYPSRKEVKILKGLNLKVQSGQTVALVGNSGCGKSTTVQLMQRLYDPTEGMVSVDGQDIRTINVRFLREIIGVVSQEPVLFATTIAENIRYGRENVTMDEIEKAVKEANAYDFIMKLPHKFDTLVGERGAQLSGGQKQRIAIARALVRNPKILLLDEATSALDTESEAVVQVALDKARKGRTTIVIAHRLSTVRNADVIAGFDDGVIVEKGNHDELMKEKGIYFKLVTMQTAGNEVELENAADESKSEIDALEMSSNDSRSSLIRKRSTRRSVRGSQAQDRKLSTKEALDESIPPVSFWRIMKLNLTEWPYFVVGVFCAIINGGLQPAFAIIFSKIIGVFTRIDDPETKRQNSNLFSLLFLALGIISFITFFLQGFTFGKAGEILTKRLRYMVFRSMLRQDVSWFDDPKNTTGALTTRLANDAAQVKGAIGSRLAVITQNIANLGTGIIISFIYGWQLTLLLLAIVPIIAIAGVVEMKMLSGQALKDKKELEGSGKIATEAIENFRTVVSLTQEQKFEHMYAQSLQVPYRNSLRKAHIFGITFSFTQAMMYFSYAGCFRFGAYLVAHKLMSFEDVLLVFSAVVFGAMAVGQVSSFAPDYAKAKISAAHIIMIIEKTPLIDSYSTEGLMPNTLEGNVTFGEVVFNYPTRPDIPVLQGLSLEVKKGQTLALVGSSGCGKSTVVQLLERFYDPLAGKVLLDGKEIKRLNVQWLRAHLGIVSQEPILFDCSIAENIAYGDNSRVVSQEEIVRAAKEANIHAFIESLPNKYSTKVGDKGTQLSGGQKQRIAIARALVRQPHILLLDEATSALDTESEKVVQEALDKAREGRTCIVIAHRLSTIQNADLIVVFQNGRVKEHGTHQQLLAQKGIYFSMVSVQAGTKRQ

The target in data set [2] is T2, ATP-dependent translocase ABCB1 (Homo sapiens, UniProt P08183). Nature of the data set: Inhibition of MDR1 in human doxorubicin-resistant A2780adr cells assessed as Calcein AM accumulation treated 30 mins before Calcein AM addition measured up to 90 mins by fluorescence assay. It counts as cell-based, A2780 ADR.
T2 sequence (P08183 whole entry): as above
Data set [3] is described as follows: Cytotoxicity against MDCK cells after 72 hrs by MTT assay. It counts as cell-based, Canis lupus familiaris. The settings on record: dog. The method, boiled down:
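MTT assay in MDCK BCRP and parental MDCK cells: 2500 cells/well, 6 h attachment at 37 °C, 5% CO₂, compounds up to 100 µM for 72 h. MTT (5 mg/ml solution) added for 1 h, then lysis in DMSO. Absorbance read at 544 nm with 710 nm background correction. Controls were 10% DMSO medium and PBS only. GI₅₀ derived.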

Another data set deals with MRP1 (Homo sapiens, UniProt P33527). Kind of data set: (§2) Inhibition of MRP1 in human 2008 cells assessed as Calcein AM accumulation at 10 uM treated 30 mins before Calcein AM addition measured up to 90 mins by fluorescence assay relative to control. It counts as cell-based. Conditions: human, 2008 cells, probe Calcein AM.
Chain of MRP1 (P33527 whole entry): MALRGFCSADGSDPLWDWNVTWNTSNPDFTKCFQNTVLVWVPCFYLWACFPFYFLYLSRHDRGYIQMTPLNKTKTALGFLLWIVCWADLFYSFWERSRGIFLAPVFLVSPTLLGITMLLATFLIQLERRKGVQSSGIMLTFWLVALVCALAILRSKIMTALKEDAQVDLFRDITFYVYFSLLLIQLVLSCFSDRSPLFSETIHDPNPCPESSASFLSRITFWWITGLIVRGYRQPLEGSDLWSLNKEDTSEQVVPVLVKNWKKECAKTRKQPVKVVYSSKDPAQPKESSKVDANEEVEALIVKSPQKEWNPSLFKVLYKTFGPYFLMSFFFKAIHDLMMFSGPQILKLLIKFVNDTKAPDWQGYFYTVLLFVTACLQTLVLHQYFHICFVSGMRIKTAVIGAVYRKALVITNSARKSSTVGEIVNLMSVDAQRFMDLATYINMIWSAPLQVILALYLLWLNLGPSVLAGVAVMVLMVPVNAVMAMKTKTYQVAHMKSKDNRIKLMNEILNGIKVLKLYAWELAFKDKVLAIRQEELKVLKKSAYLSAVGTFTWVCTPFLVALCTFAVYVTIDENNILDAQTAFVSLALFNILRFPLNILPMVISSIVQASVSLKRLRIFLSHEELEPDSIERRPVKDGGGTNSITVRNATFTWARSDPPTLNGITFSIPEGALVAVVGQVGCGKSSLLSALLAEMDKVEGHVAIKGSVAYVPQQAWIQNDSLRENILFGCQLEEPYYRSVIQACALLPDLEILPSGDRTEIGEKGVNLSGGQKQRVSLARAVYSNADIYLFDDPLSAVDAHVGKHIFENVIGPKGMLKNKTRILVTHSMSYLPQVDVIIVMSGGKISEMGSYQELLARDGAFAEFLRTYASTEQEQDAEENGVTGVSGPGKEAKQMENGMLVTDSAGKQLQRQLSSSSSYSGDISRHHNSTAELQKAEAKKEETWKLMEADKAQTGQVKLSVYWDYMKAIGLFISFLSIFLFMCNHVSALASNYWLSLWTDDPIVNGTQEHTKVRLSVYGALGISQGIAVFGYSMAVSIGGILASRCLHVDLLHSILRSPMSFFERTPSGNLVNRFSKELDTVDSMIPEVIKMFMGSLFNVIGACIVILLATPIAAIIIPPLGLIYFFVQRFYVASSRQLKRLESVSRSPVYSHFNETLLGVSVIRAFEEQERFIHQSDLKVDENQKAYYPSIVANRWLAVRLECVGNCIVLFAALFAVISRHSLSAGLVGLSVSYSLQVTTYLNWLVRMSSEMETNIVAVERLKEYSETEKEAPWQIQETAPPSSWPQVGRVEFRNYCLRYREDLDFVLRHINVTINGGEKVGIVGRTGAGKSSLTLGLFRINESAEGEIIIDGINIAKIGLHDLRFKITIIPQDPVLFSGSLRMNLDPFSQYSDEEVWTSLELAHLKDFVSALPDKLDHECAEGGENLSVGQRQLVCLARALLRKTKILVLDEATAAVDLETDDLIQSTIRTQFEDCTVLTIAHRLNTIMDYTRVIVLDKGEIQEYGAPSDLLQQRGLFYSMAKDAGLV
Data set [4] has as its target T1, Broad substrate specificity ATP-binding cassette transporter ABCG2. Nature of the data set: Inhibition of human BCRP expressed in MDCK2 cells assessed as Hoechst 33342 accumulation treated 30 mins before Hoechst 33342 addition measured up to 120 mins by fluorescence assay. In kind it is cell-based, MDCK-II.
The subject of a further data set is MDCK-II. Nature of the data set: Increase of plasma membrane expression of BCRP expressing reporter gene GFP in BCRP-MDCK2 cells at 0.5 to 1.8 uM after 72 hrs by fluorescence assay. It counts as functional, cell-based. The settings on record: Canis lupus familiaris, in the assay text read “total expression” for “plasma membrane expression”. The gist of the method: (§3)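 MDCK II cells transfected with human wild-type BCRP cDNA C-terminally fused to GFP. Seeded at 100,000 cells/well and treated 4 h later at final 0.5, 1.0 and 1.8 µM for 72 h at 37 °C. Surface BCRP measured by 5D3 antibody binding (FL2, 585 nm) and total BCRP by GFP (FL1, 520 nm) on a flow cytometer, gated on scatter. Geometric means normalized to untreated cells as 100%.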

Data set [5] can be described thus: Reduction of plasma membrane expression of BCRP expressing reporter gene GFP in BCRP-MDCK2 cells at 0.5 to 1.8 uM after 72 hrs by fluorescence assay relative to control. In kind it is functional, cell-based. Details: scale not given: the % may be the effect or the level left. The settings on record: Canis lupus familiaris, MDCK-II. The gist of the method: as §3

In data set [6] the target is T1, Broad substrate specificity ATP-binding cassette transporter ABCG2. Nature of the data set: Reversal of human BCRP-mediated multidrug resistant in MDCK2 cells assessed as increase of Hoechst 33342-induced cytotoxicity at 1 to 5 uM after 72 hrs by MTT assay. The settings on record: mdck-ii. In kind it is cell-based. The gist of the method: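 MDR reversal by MTT assay in MDCK BCRP cells with compounds at final 1 µM and 5 µM. Dose–response curves to Hoechst 33342 were compared with and without inhibitor and against sensitive MDCK cells. Conditions as for the MTT cytotoxicity assay: 2500 cells/well, 72 h, absorbance at 544/710 nm.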

The target in data set [7] is T2, ATP-dependent translocase ABCB1. Described as §1. The settings on record: a2780 adr, 10 µM. It counts as cell-based, A2780 ADR.
For data set [8], the target named is Multidrug resistance-associated protein 1 (Homo sapiens, UniProt P33527). The description is as §2. Conditions: human, 2008, 10 µM. In kind it is cell-based.
Chain of Multidrug resistance-associated protein 1 (P33527 whole entry): as above

With `COc1ccc(-c2nc(Nc3cccc(O)c3)c3ccccc3n2)cc1OC`, the selectivity ratio in the data set with BCRP (mdck2) amounted to 33. Also, the IC50 in [1] was 110 nM; in [2], 18200 nM; in data set [4] it was 140 nM. Also, the inhibition at 90 min, 10 µM at MDR1 and on MRP1 was more than 50% each time. Halving of growth in data set [3] (GI50 at 72 h) required 4610 nM.

Turning to `COc1ccc(Nc2ncnc3ccccc23)cc1OC`, the figures for the IC50 in data set [1] and in data set [4] were 3380 nM and 4790 nM, respectively.

Turning to `COc1ccc(-c2nc(Nc3cccc([N+](=O)[O-])c3)c3ccccc3n2)cc1OC`, the result with MDCK-II was Active. For the same compound, the inhibition at 90 min, 10 µM on MDR1 and on MRP1 was more than 50% in each case. Further, in data set [2], the IC50 is 9560 nM. Besides, it took 20800 nM to inhibit growth in data set [3] by half (GI50 at 72 h). In [5], this compound registered an Activity of 75%.

Regarding `FC(F)(F)c1cccc(Nc2ncnc3ccccc23)c1`, the values for the IC50 in data set [1] and in [4] were 1550 nM and 940 nM, respectively.

For `Oc1cccc(Nc2nc(-c3ccccc3)nc3ccccc23)c1`, in the data set with BCRP (mdck2), the selectivity ratio came out at 340. The outcome in data set [6] was Active. Further, the “inhibition (INH)” value in [7] and in data set [8] was “Not Active” in each case. Growth in data set [3] was halved (GI50 at 72 h) at 51100 nM. Moreover, in data set [4], the IC50 is 150 nM.

As for `COc1cc2ncnc(Nc3ccccc3[N+](=O)[O-])c2cc1OC`, the IC50 came out at 3970 nM in data set [1] and 3800 nM in [4].

As for `COc1ccc(Nc2nc(-c3ccc(OC)c(OC)c3)nc3ccccc23)cc1OC`, the IC50 in [1] was 610 nM; in [2] it was 3490 nM; in [4] it was 420 nM. The inhibition at 90 min, 10 µM at MDR1 and at MRP1 was more than 50% in each case.

As for `O=[N+]([O-])c1cccc(Nc2nc(-c3ccccc3)nc3ccccc23)c1`, the outcome in the data set on MDCK-II was Active. Further, the “inhibition (INH)” value in data set [7] and in data set [8] was “Not Active” in each case. The same compound showed a GI50 at 72 h in [3] of 67800 nM. In addition, in [5], the outcome was inactive.

On to `COc1cc2nc(Nc3cccc([N+](=O)[O-])c3)nc(Nc3cccc([N+](=O)[O-])c3)c2cc1OC`, for which the results for the IC50 in [1] and in [4] were 320 nM and 330 nM, respectively.

For the compound `Brc1cccc(Nc2nc(-c3ccccc3)nc3ccccc23)c1`, the IC50 in [2] was 12400 nM.

For `COc1ccc(-c2nc(Nc3ccccc3)c3ccccc3n2)cc1OC`, the results for the IC50 in [1] and in data set [4] were 4090 nM and 1990 nM, respectively. For the same compound, the inhibition at 90 min, 10 µM at MDR1 and on MRP1 was more than 50% throughout.

For the compound `N#Cc1cccc(Nc2ncnc3ccccc23)c1`, the IC50 amounted to 2030 nM in data set [1] and 1180 nM in data set [4].

`O=[N+]([O-])c1cccc(Nc2ncnc3ccccc23)c1`: the selectivity ratio with BCRP worked out at 16. Further, the outcome with MDCK-II was Active. Besides, the IC50 in [1] worked out at 890 nM; in data set [4], 1130 nM. In addition, growth in [3] was halved (GI50 at 72 h) at 18300 nM. In [5], the result was inactive.

On to `COc1ccc(-c2nc(Nc3ccccc3O)c3ccccc3n2)cc1OC`, for which the IC50 was 290 nM in data set [1] and 260 nM in data set [4]. Besides, the inhibition at 90 min, 10 µM at MDR1 and on MRP1 was more than 50% in each case.

For `COc1cc2nc(Nc3cccc(C#N)c3)nc(Nc3cccc(C#N)c3)c2cc1OC`, the IC50 amounted to 470 nM in [1] and 480 nM in data set [4].

Take `COc1cc2ncnc(Nc3cccc(C(F)(F)F)c3)c2cc1OC`: the IC50 came to 1980 nM in [1] and 2400 nM in data set [4].

Consider `COc1ccc(Nc2nc(Nc3ccc(OC)c(OC)c3)c3cc(OC)c(OC)cc3n2)cc1OC`, for which the IC50 in [1] stood at 1520 nM; in [4], 1740 nM.

In the case of `COc1cc2nc(Nc3cccc(C(F)(F)F)c3)nc(Nc3cccc(C(F)(F)F)c3)c2cc1OC`, the half-maximal inhibitory concentration (IC50) was determined as 610 nM in [1] and 800 nM in [4].

With `COc1ccc(-c2nc(Nc3ccc(O)cc3)c3ccccc3n2)cc1OC`, the IC50 in data set [1] was determined as 680 nM; in data set [4] it was 470 nM. Besides, the inhibition at 90 min, 10 µM at MDR1 and at MRP1 was more than 50% each time.

On to `COc1cc2ncnc(Nc3ccc(F)c(Cl)c3)c2cc1OCCCN1CCOCC1` [GEFITINIB], for which the outcome (in the data set on MDCK-II; in data set [5]) was Active. Besides, the GI50 at 72 h in data set [3] turned out to be 1450 nM.

On to `COc1cc2ncnc(Nc3cccc(Br)c3)c2cc1OC`, for which the results for the IC50 in data set [1] and in data set [4] were 2320 nM and 1730 nM, respectively.

As for `COc1ccc(-c2nc(Nc3cccc(Br)c3)c3ccccc3n2)cc1OC`, the IC50 in [1] is 400 nM; in [2], 11800 nM; in [4], 290 nM. For the same compound, the inhibition at 90 min, 10 µM on MDR1 and at MRP1 was more than 50% in each case.

On to `COc1ccc(Nc2ncnc3cc(OC)c(OC)cc23)cc1OC`, for which the IC50 is 3790 nM in data set [1] and 7380 nM in data set [4].

For the compound `Brc1cccc(Nc2ncnc3ccccc23)c1`, the concentration for half-maximal inhibition (IC50) in data set [1] worked out at 1480 nM; in data set [4], 1080 nM.

As for `COc1ccc(-c2nc(Nc3ccccc3[N+](=O)[O-])c3ccccc3n2)cc1OC`, the figures for the IC50 in data set [1] and in data set [4] were 1550 nM and 640 nM, respectively. In addition, the inhibition at 90 min, 10 µM on MDR1 and at MRP1 was more than 50% each time.

With `COc1cc2nc(Nc3cccc(Br)c3)nc(Nc3cccc(Br)c3)c2cc1OC`, the IC50 in [1] is 860 nM; in data set [4], 670 nM.

With `COc1cc2ncnc(Nc3cccc([N+](=O)[O-])c3)c2cc1OC`, the selectivity ratio in the data set on BCRP amounted to 1.85. Moreover, the outcome in the data set on MDCK-II was inactive. For the same compound, the IC50 in data set [1] is 910 nM; in data set [4], 810 nM. In addition, in data set [3], growth was halved (GI50 at 72 h) at 1500 nM. Also, the Activity in [5] was found to be 60%.

As for `COc1cc2ncnc(Nc3cccc(C#N)c3)c2cc1OC`, the IC50 in [1] was determined as 930 nM; in data set [4] it was 1060 nM.

For the compound `COc1ccc(-c2nc(Nc3cccc(C(F)(F)F)c3)c3ccccc3n2)cc1OC`, the IC50 is 240 nM in [1] and 300 nM in data set [4]. Moreover, the inhibition at 90 min, 10 µM on MDR1 and at MRP1 was more than 50% throughout.

Regarding `COc1cc2ncnc(Nc3ccc([N+](=O)[O-])cc3)c2cc1OC`, the figures for the IC50 in data set [1] and in [4] were 2460 nM and 2920 nM, respectively.

On to `COc1ccc(-c2nc(Nc3cccc(C#N)c3)c3ccccc3n2)cc1OC`, for which the inhibition at 90 min, 10 µM at MDR1 and at MRP1 was more than 50% in each case.

(Values after ChEMBL document CHEMBL3091323, “Investigation of quinazolines as inhibitors of breast cancer resistance protein (ABCG2)” (Bioorg Med Chem, 2013).)
